Laboratory results published in ChEMBL document CHEMBL2086288, “Synthesis, antimicrobial and cytotoxicity study of 1,3-disubstituted-1H-naphtho[1,2-e][1,3]oxazines” (2012).

Legend:
Format in all cases: functional
Staphylococcus aureus = assay: Antibacterial activity against Staphylococcus aureus MTCC 2901 after 24 hrs by tube dilution method
Bacillus subtilis = assay: Antibacterial activity against Bacillus subtilis MTCC 2063 after 24 hrs by tube dilution method
Escherichia coli = assay: Antibacterial activity against Escherichia coli MTCC 1652 after 24 hrs by tube dilution method
Candida albicans = assay: Antifungal activity against Candida albicans MTCC 227 after 48 hrs by tube dilution method
Aspergillus niger = assay: Antifungal activity against Aspergillus niger MTCC 8184 after 7 days by tube dilution method
How it was run: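 Tube (serial) dilution MIC in Sabouraud dextrose broth I.P., 25 °C for 7 days. Results are recorded as MIC and reported as pMIC in mM.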

MCF7 [1] = assay: Growth inhibition of human MCF7 cells at 50 uM after 48 hrs by MTT assay; conditions: MCF7, 48 h, read-out: GI
How it was run: (§1)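 Cells from ECACC are kept in RPMI-1640 with 10% FCS and 1% penicillin at 37 °C in 5% CO2. They are seeded at 3×10^3 cells/well and dosed after 24 h from filter-sterilized DMSO stocks, then treated for 48 h. MTT (2.5 mg/mL in PBS) is added, formazan is dissolved in DMSO, and A570 is read. Viability is given as % of untreated.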

MCF7 [2] = assay: Growth inhibition of human MCF7 cells at 10 uM after 48 hrs by MTT assay; conditions: MCF7, 48 h, read-out: GI; how it was run: as §1
A549 [3] = assay: Growth inhibition of human A549 cells at 50 uM after 48 hrs by MTT assay; conditions: A549, 48 h, read-out: GI; how it was run: as §1
A549 [4] = assay: Growth inhibition of human A549 cells at 10 uM after 48 hrs by MTT assay; conditions: A549, 48 h, read-out: GI; how it was run: as §1
HCT-116 [5] = assay: Growth inhibition of human HCT116 cells at 50 uM after 48 hrs by MTT assay; conditions: HCT-116, 48 h, read-out: GI; how it was run: as §1
HCT-116 [6] = assay: Growth inhibition of human HCT116 cells at 10 uM after 48 hrs by MTT assay; conditions: HCT-116, 48 h, read-out: GI; how it was run: as §1
PC-3 [7] = assay: Growth inhibition of human PC3 cells at 50 uM after 48 hrs by MTT assay; conditions: PC-3, 48 h, read-out: GI; how it was run: as §1
PC-3 [8] = assay: Growth inhibition of human PC3 cells at 10 uM after 48 hrs by MTT assay; conditions: PC-3, 48 h, read-out: GI; how it was run: as §1

Structure (SMILES)	-logMIC (Staphylococcus aureus)	-logMIC (Bacillus subtilis)	-logMIC (Escherichia coli)	-logMIC (Candida albicans)	-logMIC (Aspergillus niger)	inhibition of growth at 50 µM (MCF7 [1]) [%]	inhibition of growth at 10 µM (MCF7 [2]) [%]	inhibition of growth at 50 µM (A549 [3]) [%]	inhibition of growth at 10 µM (A549 [4]) [%]	inhibition of growth at 50 µM (HCT-116 [5]) [%]	inhibition of growth at 10 µM (HCT-116 [6]) [%]	inhibition of growth at 50 µM (PC-3 [7]) [%]	inhibition of growth at 10 µM (PC-3 [8]) [%]
COc1ccc(C2=NC(c3ccccc3)c3c(ccc4ccccc34)O2)cc1 (configuration not stated)	1.77	1.77	2.37	1.77	1.47	42	37	43	19	14	8	23	19
Cc1ccc(C2N=C(c3ccc(Br)cc3)Oc3ccc4ccccc4c32)cc1 (configuration not stated)	1.83	1.83	1.83	1.83	1.53	33	26	32	13	10	2	2	0
Brc1ccc(C2=NC(c3ccccc3)c3c(ccc4ccccc34)O2)cc1 (configuration not stated)	1.52	1.82	1.52	1.82	1.52	39	27	40	23	29	6	11	4
Cc1ccc(C2=NC(c3ccccc3)c3c(ccc4ccccc34)O2)cc1 (configuration not stated)	1.75	1.45	2.05	1.75	1.45	46	36	43	19	38	8	20	14
c1ccc(C2=NC(c3ccccc3)c3c(ccc4ccccc34)O2)cc1 (configuration not stated)	1.43	2.03	2.33	1.73	1.43	37	26	36	19	22	5	16	1
Clc1ccc(C2=NC(c3ccccc3)c3c(ccc4ccccc34)O2)cc1 (configuration not stated)	1.77	1.77	2.37	1.77	1.47	39	27	38	17	29	3	19	9
Cc1ccc(C2N=C(c3ccc([N+](=O)[O-])cc3)Oc3ccc4ccccc4c32)cc1 (configuration not stated)	1.8	1.8	1.8	1.8	1.5	40	35	41	13	21	7	12	8
Cc1ccc(C2=NC(c3ccc(C)cc3)c3c(ccc4ccccc34)O2)cc1 (configuration not stated)	1.46	2.07	1.46	1.76	1.46	37	30	36	17	24	19	5	1
COc1ccc(C2=NC(c3ccc(OC)cc3)c3c(ccc4ccccc34)O2)cc1 (configuration not stated)	1.5	2.1	2.1	1.8	1.5	26	22	35	22	29	27	19	17
